# Experimental data reported in ChEMBL document CHEMBL4477201, “Imidazopyridine and Pyrazolopiperidine Derivatives as Novel Inhibitors of Serine Palmitoyl Transferase” (J Med Chem, 2016).
# Active and inactive are the calls of the source. No cut-off for these calls is given here.
# How the values were obtained:
# [1] = Fraction unbound in rat; type: ADME
# [2] = AUC (0 to 24 hrs) in Sprague-Dawley rat at 1 mg/kg, iv; type: ADME, organism-based; design: time < 24 hr, dose 1 mg/kg, route intravenous; conditions: in vivo
# Summary of the method: (§1)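 Single dose to fasted male Sprague Dawley rats, IV at 1 mg/kg or oral at 3 mg/kg. Plasma levels followed to derive AUC0-24hr, Cmax, half-life, Vdss and oral bioavailability.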
# [3] = Drug uptake in diet-induced obese C57Bl/6 mouse serum at 3 mg/kg, po qd for 4 weeks measured 6 hrs post last dose; type: ADME, organism-based; conditions: read-out: Drug uptake
# Summary of the method: (§2)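 Male DIO mice dosed orally for 4 weeks. Sacrificed 6 h after the last dose. Compound measured in serum (ng/mL) and liver (ng/g), and the liver:serum ratio calculated.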
# [4] = Half life in Sprague-Dawley rat at 1 mg/kg, iv; type: ADME, organism-based; conditions: in vivo; summary of the method: as §1
# [5] = AUC (0 to 24 hrs) in Sprague-Dawley rat at 3 mg/kg,po; type: ADME, organism-based; design: time < 24 hr, dose 3 mg/kg, route oral; conditions: in vivo; summary of the method: as §1
# Mus musculus [6] = test: Reduction in total plasma ceramide level in C57BL6 mouse administered through gavage after 6 hrs by mass spectrometry relative to vehicle-treated control; type: functional
# Summary of the method: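 Normal C57bl6 mice given a single oral dose at six dose levels, n=3 per group. Plasma collected 6 h post dose. C16:0, C20:0, C22:0, C24:0 and C24:1 ceramides measured by mass spectrometry and summed; total reduction calculated versus vehicle. ED50 derived from the dose-response; mean ± SEM.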
# Mus musculus [7] = test: Reduction in plasma C18:0 ceramide level in diet-induced obese C57BL6 mouse at 1 to 60 mg/kg administered daily through oral gavage for 28 days measured 2 hrs post last dose relative to lean control; type: functional, organism-based
# Summary of the method: (§3)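 DIO mice dosed orally for 28 days, with myriocin as positive control and lean mice as reference. Total and C18:0 plasma ceramides measured 2 h after the final dose.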
# Rattus norvegicus [8] = test: Increase in HDL level in cholic acid/cholesterol-fed Sprague-Dawley rat model of dyslipidemia administered bid through oral gavage measured after 1 week by FPLC analysis relative to vehicle-treated control; type: functional, organism-based
# Summary of the method: (§4)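 Sprague Dawley rats fed a cholic acid/cholesterol diet for 14 days, then dosed orally BID for 7 days at five dose levels, n=6. Serum ceramides and VLDL and HDL cholesterol compared with vehicle (dose 0). Mean ± SEM; Dunnett's test, p<0.05.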
# [9] = Ratio of drug uptake in diet-induced obese C57Bl/6 mouse liver to serum at 3 mg/kg, po qd for 4 weeks measured 6 hrs post last dose; type: ADME, organism-based; summary of the method: as §2
# [10] = Dissociation constant, pKa of the compound; type: physicochemical
# Rattus norvegicus [11] = test: Reduction in total plasma ceramide level in cholic acid/cholesterol-fed Sprague-Dawley rat model of dyslipidemia at 10 to 60 mg/kg administered bid through oral gavage measured after 1 week by FPLC analysis relative to vehicle-treated control; type: functional, organism-based; summary of the method: as §4
# [12] = Drug uptake in diet-induced obese C57Bl/6 mouse serum at 25 mg/kg, po qd for 4 weeks measured 6 hrs post last dose; type: ADME, organism-based; conditions: read-out: Drug uptake; summary of the method: as §2
# [13] = Lipophilicity, log P of compound; type: physicochemical; conditions: octanol/water
# [14] = Drug uptake in diet-induced obese C57Bl/6 mouse liver at 0.1 mg/kg, po qd for 4 weeks measured 6 hrs post last dose; type: ADME, organism-based; conditions: read-out: Drug uptake; summary of the method: as §2
# [15] = Toxicity in diet-induced obese C57Bl/6 mouse assessed as decrease in food intake at 25 mg/kg, po qd for 4 weeks; type: organism-based; conditions: in vivo, 672 h
# Summary of the method: (§5)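 Food intake monitored in DIO mice during 4 weeks of daily oral dosing.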
# Rattus norvegicus [16] = test: Reduction in vLDL level in cholic acid/cholesterol-fed Sprague-Dawley rat model of dyslipidemia at 1 to 60 mg/kg administered bid through oral gavage measured after 1 week by FPLC analysis relative to vehicle-treated control; type: functional, organism-based; summary of the method: as §4
# Mus musculus [17] = test: Reduction in blood glucose in diet-induced obese C57BL6 mouse at 25 mg/kg, po qd for 4 weeks by oral glucose tolerance test relative to lean control; type: functional, organism-based
# Summary of the method: (§6)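 After 4 weeks of oral dosing, DIO mice underwent an oral glucose tolerance test. Insulin and glucose AUC compared with lean mice; trend assessed by ANOVA trend analysis.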
# [18] = Cmax in Sprague-Dawley rat at 1 mg/kg, iv; type: ADME, organism-based; design: dose 1 mg/kg, route intravenous; conditions: in vivo; summary of the method: as §1
# [19] = molecular target: T1, Serine palmitoyltransferase 1 (Homo sapiens, UniProt O15269); test: (§7) Inhibition of SPT1 in human MCF7 cells assessed as suppression of 14C-serine incorporation into ceramide incubated for 2 hrs in presence of 4-HPR; type: cell-based
# T1 sequence (O15269 whole entry): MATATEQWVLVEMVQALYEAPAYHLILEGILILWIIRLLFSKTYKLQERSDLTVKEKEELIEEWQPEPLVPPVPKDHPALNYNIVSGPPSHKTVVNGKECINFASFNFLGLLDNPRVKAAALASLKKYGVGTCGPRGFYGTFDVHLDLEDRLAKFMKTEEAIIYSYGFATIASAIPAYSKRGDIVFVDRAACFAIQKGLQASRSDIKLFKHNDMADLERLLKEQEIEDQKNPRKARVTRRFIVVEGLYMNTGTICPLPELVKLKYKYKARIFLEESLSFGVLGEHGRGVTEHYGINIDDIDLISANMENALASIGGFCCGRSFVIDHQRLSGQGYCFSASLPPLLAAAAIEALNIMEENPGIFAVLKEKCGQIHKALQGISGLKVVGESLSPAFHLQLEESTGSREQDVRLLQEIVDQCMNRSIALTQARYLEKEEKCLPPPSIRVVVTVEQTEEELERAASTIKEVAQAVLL
# Summary of the method: (§8)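 Human MCF-7 cells incubated 2 h with a range of compound concentrations or DMSO control media. Medium contained 14C-serine plus 25 uM 4-HPR to activate SPT. 14C-serine-labeled ceramide products quantified to give EC50.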
# [20] = molecular target: T2, Serine palmitoyltransferase 1 (Homo sapiens) (UniProt O15269); test: as §7; type: cell-based; summary of the method: as §8
# T2 sequence (whole entry): T1 sequence (O15269 whole entry)
# [21] = Drug uptake in diet-induced obese C57Bl/6 mouse serum at 10 mg/kg, po qd for 4 weeks measured 6 hrs post last dose; type: ADME, organism-based; conditions: read-out: Drug uptake; summary of the method: as §2
# [22] = Drug uptake in diet-induced obese C57Bl/6 mouse liver at 25 mg/kg, po qd for 4 weeks measured 6 hrs post last dose; type: ADME, organism-based; conditions: read-out: Drug uptake; summary of the method: as §2
# [23] = Drug uptake in diet-induced obese C57Bl/6 mouse serum at 1 mg/kg, po qd for 4 weeks measured 6 hrs post last dose; type: ADME, organism-based; conditions: read-out: Drug uptake; summary of the method: as §2
# [24] = Volume of distribution at steady state in Sprague-Dawley rat at 3 mg/kg,po; type: ADME, organism-based; conditions: in vivo
# Summary of the method: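 Male Sprague Dawley rats, fasted, single oral dose of 3 mg/kg. A parallel arm received 1 mg/kg IV. Plasma was sampled for pharmacokinetics over 0-24 hr. Steady-state volume of distribution is reported […], in mL/kg.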
# [25] = Ratio of drug uptake in diet-induced obese C57Bl/6 mouse liver to serum at 10 mg/kg, po qd for 4 weeks measured 6 hrs post last dose; type: ADME, organism-based; summary of the method: as §2
# Mus musculus [26] = test: Reduction in total liver ceramide level in diet-induced obese C57BL6 mouse at 1 to 60 mg/kg administered daily through oral gavage for 28 days measured 6 hrs post last dose relative to lean control; type: functional, organism-based
# Summary of the method: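 Liver total ceramide levels measured in DIO mice after 4 weeks of oral dosing.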
# [27] = Half life in Sprague-Dawley rat at 3 mg/kg,po; type: ADME, organism-based; conditions: in vivo; summary of the method: as §1
# Mus musculus [28] = test: Reduction in serum insulin in diet-induced obese C57BL6 mouse at 25 mg/kg, po qd for 4 weeks by oral glucose tolerance test relative to lean control; type: functional, organism-based; summary of the method: as §6
# [29] = Ratio of drug uptake in diet-induced obese C57Bl/6 mouse liver to serum at 1 mg/kg, po qd for 4 weeks measured 6 hrs post last dose; type: ADME, organism-based; summary of the method: as §2
# [30] = Ratio of drug uptake in diet-induced obese C57Bl/6 mouse liver to serum at 0.1 mg/kg, po qd for 4 weeks measured 6 hrs post last dose; type: ADME, organism-based; conditions: other tissue; summary of the method: as §2
# [31] = molecular target: T1, Serine palmitoyltransferase 1; test: Inhibition of human SPT1 expressed in microsomes of HEK293 cells incubated for 1hr by LC/MS analysis
# Summary of the method: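 SPT source was a microsomal fraction from HEK293 cells, with serine and palmitoyl coenzyme A as substrates. Formation of 3-ketodeoxysphinganine quantified by LC/MS. Inhibition determined at 10 concentrations per compound to give IC50.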
# [32] = Toxicity in diet-induced obese C57Bl/6 mouse assessed as decrease in food intake at 10 mg/kg, po qd for 4 weeks; type: organism-based; conditions: in vivo, 672 h; summary of the method: as §5
# [33] = Drug uptake in diet-induced obese C57Bl/6 mouse liver at 10 mg/kg, po qd for 4 weeks measured 6 hrs post last dose; type: ADME, organism-based; conditions: read-out: Drug uptake; summary of the method: as §2
# [34] = Volume of distribution at steady state in Sprague-Dawley rat at 1 mg/kg, iv; type: ADME, organism-based; conditions: in vivo, read-out: Vdss; summary of the method: as §1
# [35] = Drug uptake in diet-induced obese C57Bl/6 mouse serum at 0.1 mg/kg, po qd for 4 weeks measured 6 hrs post last dose; type: ADME, organism-based; conditions: read-out: Drug uptake; summary of the method: as §2
# [36] = Toxicity in rat assessed as induction of gastric enteropathy during 14 days toxicology study; conditions: in vivo, 336 h
# Mus musculus [37] = test: Reduction in total plasma ceramide level in diet-induced obese C57BL6 mouse administered daily through oral gavage for 28 days measured 2 hrs post last dose relative to lean control; type: functional, organism-based; summary of the method: as §3
# [38] = Ratio of drug uptake in diet-induced obese C57Bl/6 mouse liver to serum at 25 mg/kg, po qd for 4 weeks measured 6 hrs post last dose; type: ADME, organism-based; summary of the method: as §2
# [39] = Drug uptake in diet-induced obese C57Bl/6 mouse liver at 1 mg/kg, po qd for 4 weeks measured 6 hrs post last dose; type: ADME, organism-based; conditions: read-out: Drug uptake; summary of the method: as §2
# [40] = Cmax in Sprague-Dawley rat at 3 mg/kg,po; type: ADME, organism-based; design: dose 3 mg/kg, route oral; conditions: in vivo; summary of the method: as §1
# [41] = Drug uptake in diet-induced obese C57Bl/6 mouse liver at 3 mg/kg, po qd for 4 weeks measured 6 hrs post last dose; type: ADME, organism-based; conditions: read-out: Drug uptake; summary of the method: as §2
# [42] = Oral bioavailability in Sprague-Dawley rat at 3 mg/kg; type: ADME, organism-based; conditions: in vivo; summary of the method: as §1
# Mus musculus [43] = test: Reduction in plasma C18:0 ceramide level in diet-induced obese C57BL6 mouse at 0.5 mg/kg administered daily through oral gavage for 28 days measured 2 hrs post last dose relative to lean control; type: functional, organism-based
# Summary of the method: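 DIO mice received daily oral doses for 4 weeks as part of a dose-response study. Plasma was sampled 2 h after the final dose. Total and C18:0 plasma ceramides were measured and compared with those of lean control mice. At the end of dosing, the same cohort underwent an oral glucose tolerance test.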
compound,measurement,setting,value
CCCCCCC(=O)N1CCc2c(c(-c3ccc(C(C)(C)C(=O)O)cc3)nn2C)C1,fraction unbound,[1],0.02
same,AUC(0-t) at 24 h,[2],190 ng·h/mL
same,concentration at 6 h,[3],665 ng/mL
same,half-life,[4],5.17 h
same,AUC(0-t) at 24 h,[5],155 ng·h/mL
same,Activity,Mus musculus [6],Dose-dependent effect
same,ED50,"Mus musculus [6]; C57BL6, po",8.8 mg/kg
same,Activity,Mus musculus [7],Active
same,Activity,Rattus norvegicus [8],Dose-dependent effect
same,Kp at 6 h,[9],126
same,pKa,[10],4.19
same,Activity,Rattus norvegicus [11],Active
same,concentration at 6 h,[12],1210 ng/mL
same,logP,[13],4.66
same,concentration at 6 h,[14],26500 ng/g
same,Activity,[15],Toxic
same,Activity,Rattus norvegicus [16],inactive
same,Activity,Mus musculus [17],Active
same,Cmax,[18],756 ng/mL
same,EC50,[19],4.22 µM
same,inhibition,[20],Dose-dependent effect
same,concentration at 6 h,[21],855 ng/mL
same,concentration at 6 h,[22],119000 ng/g
same,concentration at 6 h,[23],141 ng/mL
same,Vdss,[24],126 L/kg
same,Kp at 6 h,[25],152
same,Activity,Mus musculus [26],Active
same,half-life,[27],7.65 h
same,Activity,Mus musculus [28],Active
same,Kp at 6 h,[29],434
same,Ratio,[30],5292
same,IC50,[31],0.0639 µM
same,Activity,[32],Non-Toxic
same,concentration at 6 h,[33],130000 ng/g
same,Vd,[34],8.33 L/kg
same,concentration at 6 h,[35],5 ng/mL
same,Activity,[36],Toxic
same,Activity,Mus musculus [37],Dose-dependent effect
same,Kp at 6 h,[38],99
same,concentration at 6 h,[39],61200 ng/g
same,Cmax,[40],16.3 ng/mL
same,concentration at 6 h,[41],83800 ng/g
same,bioavailability,[42],33%
CCCCCCC(=O)CCCCCC/C=C/C[C@@H](O)[C@H](O)[C@@](N)(CO)C(=O)O [MYRIOCIN],Activity,Mus musculus [43],Active
same,EC50,[19],0.0495 µM
